Screening data (PubChem)
Rows were chosen to be rich in hits. Some 3.8% of all compounds tested hit in one or more screens of this group.
KCNK3 inh = human KCNK3 channel inhibitors, primary screen, CHO cells, FluxOR thallium flux, B-score. FluxOR fluorescence; active compounds read low. Potassium channel subfamily K member 3 (Homo sapiens), O14649. actives 0.84% (n = 340,000). B-score at 10 µM;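 active means B-score under library mean minus 4 SD, starting fluorescence ratio at most library mean plus 5 SD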;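 further: more negative B-score means stronger inhibition of thallium flux through KCNK3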
KCNK9 inh = KCNK9 potassium channel inhibitors, primary screen, HEK293 cells, thallium flux; Potassium channel subfamily K member 9 (Homo sapiens), Q9NPC2; AID 488922, 2010; actives 1.2% (n = 310,000); FluxOR thallium flux fluorescence; active compounds read low; B-score at 10 µM;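 active means ratio B-score over 3 SD below the library mean, with starting fluorescence within 5 SD of its mean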;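 further: negative B-score means less thallium flux so channel inhibition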
Target sequence (Q9NPC2 whole entry, looked up): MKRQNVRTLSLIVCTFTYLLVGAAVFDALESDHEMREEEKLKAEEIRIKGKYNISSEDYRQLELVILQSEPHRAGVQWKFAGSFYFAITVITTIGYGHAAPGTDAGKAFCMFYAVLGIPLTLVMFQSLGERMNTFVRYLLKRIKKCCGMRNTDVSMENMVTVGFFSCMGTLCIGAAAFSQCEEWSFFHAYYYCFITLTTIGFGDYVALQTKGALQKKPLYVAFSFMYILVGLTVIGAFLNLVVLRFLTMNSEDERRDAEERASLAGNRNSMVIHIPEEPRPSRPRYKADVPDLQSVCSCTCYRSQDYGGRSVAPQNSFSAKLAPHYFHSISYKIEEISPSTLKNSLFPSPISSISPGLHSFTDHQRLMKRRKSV
KCNQ1 pot = potentiators or activators of KCNQ1 channel, primary screen, cell-based, thallium flux, high-throughput. actives 0.35% (n = 310,000). CHO-K1 KCNQ1, thallium flux FluxOR fluorescence; active compounds read high. B-score at 10 µM. Potassium voltage-gated channel subfamily KQT member 1 (Homo sapiens), P51787. AID 2648, 2010;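 active means fluorescence ratio B-score, a plate-corrected score, at least three library SD, with initial intensity B-score within 5 SD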
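Medium – assay buffer, equal DMSO in all wells · Material – CHO-K1 cell line with stable KCNQ1 potassium channel expression · Signal – kinetic FluxOR thallium fluorescence, 10-s 1-Hz baseline, 110-s post-stimulus read · Compound – single concentration per compound, DMSO matched to controls · Schedule – 37 °C overnight plating, 90-min dark dye load, 20-min compound pretreatment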
Kir21 block = inhibitors of mouse Kir2.1 inward-rectifier potassium channel; Inward rectifier potassium channel 2 (Mus musculus), P35561; HEK293-Kir2.1, FluxOR thallium flux fluorescence; active compounds read low; B-score at 10 µM; actives 0.85% (n = 310,000); AID 1672, 2009;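 active means fluorescence ratio B-score at or below minus 3 SD of library scores, with starting-brightness B-score within 2 SD, cut at about -4.2 in these data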;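 further: channel flux triggered by added potassium and thallium sulfate stimulus; B-score of peak minus minimum fluorescence over baseline after thallium stimulus; more negative B-score means stronger Kir2.1 block with less thallium influx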
KCNQ1 inh = inhibitors of human KCNQ1 channel, primary screen, cell-based, thallium flux, high-throughput; CHO-K1 KCNQ1, FluxOR thallium flux fluorescence; active compounds read high; B-score at 10 µM; actives 1.3% (n = 310,000); AID 2642, 2010;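 active means compounds whose thallium flux B-score, printed positive for inhibition, exceeds three library SD while starting fluorescence stays within three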;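 further: channel opened by potassium depolarization with thallium stimulus after 20 min compound exposure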
hERG rescue = hERG rescue from dofetilide block, primary screen, cell-based, CHO-hERG, FluxOR thallium flux, dofetilide IC70; activation (rescue from dofetilide block), less the hit threshold, % at 10 µM; actives 0.51% (n = 310,000); Voltage-gated inwardly rectifying potassium channel KCNH2 (Homo sapiens), Q12809; dofetilide IC70 present;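 active means activation above the mean of controls blocked by dofetilide plus 5 SD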;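 further: thallium influx through hERG after potassium depolarization seen as dye fluorescence rise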
KCNK9 inh conf = KCNK9 potassium channel inhibitors, confirmation, HEK293 cells, thallium flux, duplicate | shares compounds with KCNK9 inh | FluxOR thallium flux fluorescence | inhibition, % at 10 µM | actives 43% (n = 4,900);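 active means thallium signal inhibited by more than 5 SD of the compound-free buffer control wells, on both duplicate plates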;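 further: 0% = assay buffer control wells without compound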
Kir2-1 spec = mouse Kir2.1 channel inhibition, confirmation, selectivity assay for KCNK9 modulator project, cell-based, HEK293, thallium flux; shares compounds with KCNK9 inh; Kir2.1 cells, FluxOR thallium flux fluorescence; inhibition, % at 10 µM; actives 4% (n = 4,900); AID 492993, 2010;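 active means thallium signal drop more than 5 SD beyond the mean of the no-compound control wells, seen in both duplicate plates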;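 further: signal is fluorescence rise after thallium addition divided by baseline fluorescence; plate controls were assay buffer only for no effect and full block by chlorpromazine control for full effect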
KCNK9 uninduced = thallium flux in non-induced HEK293 cells, confirmation, counter-screen for KCNK9 inhibitor project, cell-based, second counter screen, non-induced KCNK9-HEK293; shares compounds with KCNK9 inh; FluxOR thallium flux; inhibition, % at 10 µM; actives 40% (n = 4,900);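 active means thallium signal drop beyond 5 SD of the untreated control mean, on both duplicate plates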;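 further: plate controls were buffer only IC0 wells for no effect and SID17386958 at its maximal inhibitory level for full effect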
KCNK3 inh conf = retest of human KCNK3 channel inhibitors, confirmation, CHO cells, FluxOR thallium flux, triplicate. shares compounds with KCNK3 inh. FluxOR fluorescence; 0% buffer, 100% carvedilol maximal block. ratio percent of control, % at 10 µM. actives 99% (n = 2,400). AID 651638, 2012;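 active means ratio percent of control, averaged over triplicates, above buffer control mean plus 5 SD, cut at about 64% in these data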;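 further: ratio is the fluorescence rise from min to max over baseline after thallium stimulus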
KCNK3 noninduced = thallium flux inhibition in non-induced cells, primary screen, counter-screen for KCNK3 inhibitor project, cell-based, non-induced KCNK3 line, FluxOR thallium, triplicate; shares compounds with KCNK3 inh; non-induced KCNK3 parental cells; active compounds read low; thallium flux ratio (lower = more inhibition) at 10 µM; actives 40% (n = 2,400); AID 651747, 2012;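 active means thallium flux ratio, averaged over three wells, more than 5 SD below the buffer control mean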;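 further: host cells are CHO cells without KCNK3 induction; ratio is peak minus trough fluorescence over baseline then normalized to buffer controls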
Starred values were filed as active, the others as inactive.

COc1ccc(-c2nc3ccccn3c2NCc2ccc3c(c2)OCO3)cc1 was read as KCNK3 inh -9.7*, KCNK9 inh -9.6*, KCNQ1 pot inactive, Kir21 block -1.9, KCNQ1 inh inactive, hERG rescue -23, KCNK9 inh conf 48%*, Kir2-1 spec inactive, KCNK9 uninduced inactive, KCNK3 inh conf 110* and KCNK3 noninduced inactive.
`O=C(Oc1ccc(C(=S)N2CCOCC2)cc1Br)c1cc(Cl)ccc1Cl` gave KCNK3 inh -9.4*, KCNK9 inh -14*, KCNQ1 pot inactive, Kir21 block -0.89, KCNQ1 inh inactive, hERG rescue -8, KCNK9 inh conf 48%*, Kir2-1 spec inactive, KCNK9 uninduced 35%*, KCNK3 inh conf 99* and KCNK3 noninduced inactive.
`COc1ccc(-c2cccc(NC(=O)c3cccs3)c2)nn1` gave KCNK3 inh -10*, KCNK9 inh -9.1*, KCNQ1 pot inactive, Kir21 block 0.54, KCNQ1 inh inactive, hERG rescue -16, KCNK9 inh conf 35%*, Kir2-1 spec inactive, KCNK9 uninduced inactive, KCNK3 inh conf 96* and KCNK3 noninduced inactive.
`OCCC1CN(Cc2ccon2)CCN1CCc1ccccc1` (centres undefined) gave KCNK3 inh inactive, KCNK9 inh inactive, KCNQ1 pot inactive, Kir21 block 0.64, KCNQ1 inh inactive and hERG rescue -2.
Screening CCC(C)(C)c1ccc(OCCCC[n+]2ccccc2)c(C(C)(C)CC)c1 returned KCNK3 inh inactive, KCNK9 inh inactive, KCNQ1 pot inactive, Kir21 block -3.6, KCNQ1 inh inactive and hERG rescue -23.
`COCCNC(=O)CN(C(=O)Cn1nnc2ccccc21)c1ccc(C)c(F)c1` gave KCNK3 inh inactive, KCNK9 inh inactive, KCNQ1 pot inactive, Kir21 block -0.89, KCNQ1 inh inactive, hERG rescue -14, KCNK9 inh conf inactive, Kir2-1 spec inactive and KCNK9 uninduced inactive.
`Cn1nc(-c2ccccc2)c(C#N)c1Sc1cccc(Cl)c1` gave KCNK3 inh -9.1*, KCNK9 inh -11*, KCNQ1 pot inactive, Kir21 block -0.1, KCNQ1 inh inactive, hERG rescue -10, KCNK9 inh conf 55%*, Kir2-1 spec inactive, KCNK9 uninduced 52%*, KCNK3 inh conf 113* and KCNK3 noninduced 0.15*.
Screening O=S(=O)(c1ccccc1)N1CCN(Cc2ccc(Cl)cc2)CC1 returned KCNK3 inh inactive, KCNK9 inh inactive, KCNQ1 pot inactive, Kir21 block 1.3, KCNQ1 inh inactive, hERG rescue -16, KCNK9 inh conf inactive, Kir2-1 spec inactive and KCNK9 uninduced inactive.
Screening CCc1ccc(NC(=O)CN(N=Nc2nonc2C)c2nonc2C)cc1 returned KCNK3 inh -11*, KCNK9 inh -9*, KCNQ1 pot inactive, Kir21 block 0.58, KCNQ1 inh inactive, hERG rescue -14, KCNK9 inh conf 64%*, Kir2-1 spec inactive, KCNK9 uninduced 34%*, KCNK3 inh conf 115* and KCNK3 noninduced inactive.
CC1(C)Cc2cccc(Oc3cc(NN4CCCCC4)c([N+](=O)[O-])cc3[N+](=O)[O-])c2O1 was read as KCNK3 inh -12*, KCNK9 inh -14*, KCNQ1 pot inactive, Kir21 block -0.81, KCNQ1 inh 6*, hERG rescue -7, KCNK9 inh conf 56%*, Kir2-1 spec inactive, KCNK9 uninduced 40%*, KCNK3 inh conf 88* and KCNK3 noninduced inactive.
`CCOC(=O)N1CCc2c(sc3c2c(=O)n(Cc2ccccc2)c(=O)n3Cc2cccc(C)c2)C1` gave KCNK3 inh inactive, KCNK9 inh inactive, KCNQ1 pot inactive, Kir21 block -0.4, KCNQ1 inh inactive, hERG rescue -6, KCNK9 inh conf inactive, Kir2-1 spec inactive and KCNK9 uninduced inactive.
`COc1cc(NC(=O)C2CCCN(S(=O)(=O)c3cccc4nsnc34)C2)cc(OC)c1` (centres undefined) gave KCNK3 inh inactive, KCNK9 inh inactive, KCNQ1 pot inactive, Kir21 block 0.27, KCNQ1 inh inactive, hERG rescue -8, KCNK9 inh conf inactive, Kir2-1 spec inactive and KCNK9 uninduced inactive.
For CC(C)(C)Nc1nc(Nc2ccc([N+](=O)[O-])cc2)nc(NC(C)(C)C)n1 the results were KCNK3 inh -11*, KCNK9 inh -13*, KCNQ1 pot inactive, Kir21 block -0.55, KCNQ1 inh 8*, hERG rescue -11, KCNK9 inh conf 46%*, Kir2-1 spec inactive, KCNK9 uninduced 34%*, KCNK3 inh conf 128* and KCNK3 noninduced 0.13*.
Screening CCCOc1ccccc1Cn1c(=O)oc2ccc(C)cc21 returned KCNK3 inh -8.7*, KCNK9 inh -10*, KCNQ1 pot 16*, Kir21 block -1, KCNQ1 inh inactive, hERG rescue -18, KCNK9 inh conf 52%*, Kir2-1 spec inactive, KCNK9 uninduced 46%*, KCNK3 inh conf 115* and KCNK3 noninduced inactive.
Screening Cc1cccc2cc(CN(Cc3cccs3)Cc3nnnn3Cc3ccccc3)c(=O)[nH]c12 returned KCNK3 inh -11*, KCNK9 inh -13*, KCNQ1 pot inactive, Kir21 block 0, KCNQ1 inh inactive, hERG rescue -3, KCNK9 inh conf 29%*, Kir2-1 spec inactive, KCNK9 uninduced 28%*, KCNK3 inh conf 88* and KCNK3 noninduced inactive.
